Measurements as given in ChEMBL document CHEMBL1240473, “Synthesis and bioassay of aminosulfonyl-1,3,4-oxadiazoles and their interconversion to 1,3,4-thiadiazoles” (2010).
Converted amounts (≈) assume the structure as drawn.

What was measured:
Assay type in all cases: functional
Staphylococcus aureus [1] = assay: Antimicrobial activity against Staphylococcus aureus NCIM 5021 after 24 hrs by microdilution susceptibility method; conditions: NCIM 5021, 24 h
In short: (§1)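 Broth microdilution MIC with NCIM strains. Compounds and the references (chloramphenicol, antibacterial; ketoconazole, antifungal) were dissolved in DMSO at 800 and diluted two-fold from 400 down to 6.25. Wells were inoculated with the microbial suspension and incubated at 36 °C, 24 h for bacteria and 48 h for fungi. MIC was the lowest concentration with no visible growth.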

Fusarium solani [2] = assay: Antimicrobial activity against Fusarium solani NCIM 1330 at 200 ug/disk after 48 hrs by agar disc-diffusion method; conditions: NCIM 1330, 48 h, read-out: DIZ
In short: (§2)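 Agar disc diffusion with NCIM strains. Sterile 6 mm filter-paper discs were moistened with compound in DMSO at 100 or 200 per disc and placed on agar plates pre-inoculated with each organism. Plates were incubated at 37 °C. Growth-inhibition zone diameter was read at 24 h for bacteria and 48 h for fungi.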

Proteus vulgaris [3] = assay: Antimicrobial activity against Proteus vulgaris NCIM 2027 at 100 ug/disk after 24 hrs by agar disc-diffusion method; conditions: NCIM 2027, 24 h, read-out: DIZ
Proteus vulgaris [4] = assay: Antimicrobial activity against Proteus vulgaris NCIM 2027 after 24 hrs by microdilution susceptibility method; conditions: NCIM 2027, 24 h
Curvularia lunata [5] = assay: Antimicrobial activity against Curvularia lunata NCIM 716 at 100 ug/disk after 48 hrs by agar disc-diffusion method; conditions: NCIM 716, 48 h, read-out: DIZ; in short: as §2
Bacillus subtilis [6] = assay: Antimicrobial activity against Bacillus subtilis NCIM 2063 at 100 ug/disk after 24 hrs by agar disc-diffusion method; conditions: NCIM 2063, 24 h, read-out: DIZ; in short: as §2
Aspergillus niger [7] = assay: Antimicrobial activity against Aspergillus niger NCIM 596 at 100 ug/disk after 48 hrs by agar disc-diffusion method; conditions: NCIM 596, 48 h, read-out: DIZ; in short: as §2
Staphylococcus aureus [8] = assay: Antimicrobial activity against Staphylococcus aureus NCIM 5021 at 100 ug/disk after 24 hrs by agar disc-diffusion method; conditions: NCIM 5021, 24 h, read-out: DIZ; in short: as §2
Fusarium solani [9] = assay: Antimicrobial activity against Fusarium solani NCIM 1330 after 48 hrs by microdilution susceptibility method; conditions: NCIM 1330, 48 h; in short: as §1
[10] = system: Radical scavenging activity; assay: Antioxidant activity assessed as DPPH free radical scavenging activity at 100 uM after 20 mins
In short: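 Compound solutions were added to DPPH in dioxane/ethanol and kept at ambient temperature for 20 min, then absorbance was read at 517 nm. Percent inhibition = (A_control − A_sample)/A_control × 100, […].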

Bacillus subtilis [11] = assay: Antimicrobial activity against Bacillus subtilis NCIM 2063 at 200 ug/disk after 24 hrs by agar disc-diffusion method; conditions: NCIM 2063, 24 h, read-out: DIZ; in short: as §2
[12] = Antioxidant activity assessed as nitric oxide scavenging activity at 100 uM after 120 min by Griess assay
In short: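 Sodium nitroprusside (5 mM) in phosphate buffer pH 7.4 was incubated with test compound dissolved in dioxane/methanol at 25 °C for 120 min. A solvent-only control was run in parallel. Aliquots were mixed 1:1 with Griess reagent (1% sulfanilamide, 0.1% N-naphthylethylenediamine dihydrochloride, 2% o-phosphoric acid in water).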

Aspergillus niger [13] = assay: Antimicrobial activity against Aspergillus niger NCIM 596 at 200 ug/disk after 48 hrs by agar disc-diffusion method; conditions: NCIM 596, 48 h, read-out: DIZ; in short: as §2
Klebsiella pneumoniae [14] = assay: Antimicrobial activity against Klebsiella pneumoniae NCIM 2957 after 24 hrs by microdilution susceptibility method; conditions: NCIM 2957, 24 h; in short: as §1
Aspergillus niger [15] = assay: Antimicrobial activity against Aspergillus niger NCIM 596 after 48 hrs by microdilution susceptibility method; conditions: NCIM 596, 48 h; in short: as §1
Proteus vulgaris [16] = assay: Antimicrobial activity against Proteus vulgaris NCIM 2027 at 200 ug/disk after 24 hrs by agar disc-diffusion method; conditions: NCIM 2027, 24 h, read-out: DIZ
Fusarium solani [17] = assay: Antimicrobial activity against Fusarium solani NCIM 1330 at 100 ug/disk after 48 hrs by agar disc-diffusion method; conditions: NCIM 1330, 48 h, read-out: DIZ; in short: as §2
Bacillus subtilis [18] = assay: Antimicrobial activity against Bacillus subtilis NCIM 2063 after 24 hrs by microdilution susceptibility method; conditions: NCIM 2063, 24 h; in short: as §1
Staphylococcus aureus [19] = assay: Antimicrobial activity against Staphylococcus aureus NCIM 5021 at 200 ug/disk after 24 hrs by agar disc-diffusion method; conditions: NCIM 5021, 24 h, read-out: DIZ; in short: as §2
Klebsiella pneumoniae [20] = assay: Antimicrobial activity against Klebsiella pneumoniae NCIM 2957 at 100 ug/disk after 24 hrs by agar disc-diffusion method; conditions: NCIM 2957, 24 h, read-out: DIZ; in short: as §2
Klebsiella pneumoniae [21] = assay: Antimicrobial activity against Klebsiella pneumoniae NCIM 2957 at 200 ug/disk after 24 hrs by agar disc-diffusion method; conditions: NCIM 2957, 24 h, read-out: DIZ; in short: as §2
Curvularia lunata [22] = assay: Antimicrobial activity against Curvularia lunata NCIM 716 after 48 hrs by microdilution susceptibility method; conditions: NCIM 716, 48 h; in short: as §1
Curvularia lunata [23] = assay: Antimicrobial activity against Curvularia lunata NCIM 716 at 200 ug/disk after 48 hrs by agar disc-diffusion method; conditions: NCIM 716, 48 h, read-out: DIZ; in short: as §2

Row | Structure (SMILES) | MIC (Staphylococcus aureus [1]) [µg/mL] | zone of inhibition at 200 µg/disc (Fusarium solani [2]) [mm] | zone of inhibition at 100 µg/disc (Proteus vulgaris [3]) [mm] | MIC (Proteus vulgaris [4]) [µg/mL] | zone of inhibition at 100 µg/disc (Curvularia lunata [5]) [mm] | zone of inhibition at 100 µg/disc (Bacillus subtilis [6]) [mm] | zone of inhibition at 100 µg/disc (Aspergillus niger [7]) [mm] | zone of inhibition at 100 µg/disc (Staphylococcus aureus [8]) [mm] | MIC (Fusarium solani [9]) [µg/mL] | Activity [10] [%] | zone of inhibition at 200 µg/disc (Bacillus subtilis [11]) [mm] | Activity [12] [%] | zone of inhibition at 200 µg/disc (Aspergillus niger [13]) [mm] | MIC (Klebsiella pneumoniae [14]) [µg/mL] | MIC (Aspergillus niger [15]) [µg/mL] | zone of inhibition at 200 µg/disc (Proteus vulgaris [16]) [mm] | zone of inhibition at 100 µg/disc (Fusarium solani [17]) [mm] | MIC (Bacillus subtilis [18]) [µg/mL] | zone of inhibition at 200 µg/disc (Staphylococcus aureus [19]) [mm] | zone of inhibition at 100 µg/disc (Klebsiella pneumoniae [20]) [mm] | other results
1 | O=S(=O)(Cc1nnc(CS(=O)(=O)c2ccc(Cl)cc2)s1)Nc1ccc(Cl)cc1 | 25 (≈ 52.3 µM) | 37 | 25 | 50 (≈ 105 µM) | 34 | 28 | 32 | 31 | 50 (≈ 105 µM) | 29.9 | 32 | 28.2 | 33 | 50 (≈ 105 µM) | 50 (≈ 105 µM) | 28 | 33 | 25 (≈ 52.3 µM) | 33 | 28 | zone of inhibition at 200 µg/disc (Klebsiella pneumoniae [21]): 30 mm; MIC (Curvularia lunata [22]): 50 µg/mL (≈ 105 µM); zone of inhibition at 200 µg/disc (Curvularia lunata [23]): 36 mm
2 | Cc1ccc(NS(=O)(=O)Cc2nnc(CS(=O)(=O)c3ccc(C)cc3)s2)cc1 | 50 (≈ 114 µM) | 35 | 24 | 100 (≈ 229 µM) | 25 | 27 | 22 | 25 | 50 (≈ 114 µM) | 21.7 | 29 | 20.3 | 26 | 100 (≈ 229 µM) | 100 (≈ 229 µM) | 26 | 27 | 50 (≈ 114 µM) | 28 | 25 | zone of inhibition at 200 µg/disc (Klebsiella pneumoniae [21]): 27 mm; MIC (Curvularia lunata [22]): 100 µg/mL (≈ 229 µM); zone of inhibition at 200 µg/disc (Curvularia lunata [23]): 33 mm
3 | O=S(=O)(Cc1nnc(-c2ccc(Cl)cc2)s1)Nc1ccc(Cl)cc1 | 100 (≈ 250 µM) | 30 | 18 | 200 (≈ 500 µM) | 25 | 23 | 20 | 25 | 200 (≈ 500 µM) | 34.6 | 26 | 35.7 | 23 | 200 (≈ 500 µM) | 200 (≈ 500 µM) | 20 | 27 | 100 (≈ 250 µM) | 27 | 19 | zone of inhibition at 200 µg/disc (Klebsiella pneumoniae [21]): 22 mm; MIC (Curvularia lunata [22]): 100 µg/mL (≈ 250 µM); zone of inhibition at 200 µg/disc (Curvularia lunata [23]): 27 mm
